Consider twelve compounds from ChEMBL document CHEMBL1821678, “Synthesis and bio-activity evaluation of tetraphenyl(phenylamino) methylene bisphosphonates as antioxidant agents and as potent inhibitors of osteoclasts in vitro” (Eur J Med Chem, 2011).

Experiment [1] relates to Osteoclast. Put plainly: In-vitro antibone resorptive activity Sprague-Dawley rat pup long bone osteoclasts assessed as compound concentration causing inhibition of bone resorption after 24 hrs by MTT assay. Format: functional. A digest of the protocol:
(§1)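 Osteoclasts scraped from long bones of 1–2-day-old Sprague–Dawley rat pups into Hepes-buffered DMEM with 7–10% heat-inactivated FCS; attached 30 min to bovine cortical bone slices, unattached cells rinsed off. Treated at 10, 50, 100 and 250 μM, 37 °C, 5% CO2; harvested at 24, 48, 72 h; MTT viability read at 492 nm, triplicates; inhibitory ratio reported. Alendronate reference.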
On the technique in general: Tetrazolium dyes change colour on reduction, which living cells bring about.

Experiment [2] deals with Osteoclast. Description: In-vitro antibone resorptive activity Sprague-Dawley rat pup long bone osteoclasts assessed as compound concentration causing inhibition of bone resorption after 72 hrs by MTT assay. Format: functional. A digest of the protocol:
as §1

The test system of experiment [3] is Radical scavenging activity. Description: Antioxidant activity assessed as DPPH free radical scavenging activity after 30 mins. The experiment is classed as functional. A digest of the protocol:
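DPPH (85 μM) added to medium containing a range of test concentrations; incubated 30 min at room temperature; decrease in absorbance read at 518 nm. Ascorbic acid served as reference for maximal decrease. Activity expressed as % inhibition of DPPH absorbance relative to standard; IC50 derived.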
A general note: The DPPH test is a chemical assay of radical scavenging.

Experiment [4] has as its system Osteoclast. Put plainly: In-vitro antibone resorptive activity Sprague-Dawley rat pup long bone osteoclasts assessed as compound concentration causing inhibition of bone resorption after 48 hrs by MTT assay. Format: functional. A digest of the protocol: as §1
Experiment [5] has as its system Liver. Put plainly: Antioxidant activity in rat liver cells assessed as inhibition of Fe(2+)-asocrbate complex system-induced lipid peroxidation by TBARS assay. The experiment is classed as functional, cell-based. A digest of the protocol:
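Lipid peroxidation in rat liver cells induced by Fe2+–ascorbate complex; measured as thiobarbituric acid reacting substances (TBARS). Vitamin C standard; IC50 derived.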

Experiment [6] in a line: Antioxidant activity assessed as potassium ferricyanide ion reducing power after 20 mins by spectrophotometry. Format: functional. A digest of the protocol: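 Compounds (50–100 μM) mixed with phosphate buffer (0.2 M, pH 6.6) and 1% potassium ferricyanide, 50 °C for 20 min; 10% TCA added, centrifuged; upper layer diluted with water plus 0.1% ferric chloride; absorbance at 700 nm, higher absorbance = greater reducing power. Vitamin C standard.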

The structures appear in SMILES notation. ≈ marks a conversion by molar mass, not a printed value.

For orientation: IC50 means the concentration that inhibits the measured activity by half. In the case of `COc1ccc(NC(P(=O)(Oc2ccccc2)Oc2ccccc2)P(=O)(Oc2ccccc2)Oc2ccccc2)cc1`, the “Concentration causing inhibition of bone resorption” value (shortened to “Concentration causing inhibition”) in experiment [1] came out at 138.7 µM; in experiment [4], 102.6 µM. In experiment [2], the inhibitory concentration turned out to be 67.7 µM. Besides, the IC50 is 40.7 µg/mL (≈ 67.7 µM) in experiment [3], 89.8 µg/mL (≈ 149 µM) in experiment [5] and 2.73 µg/mL (≈ 4.54 µM) in experiment [6].

`O=[N+]([O-])c1ncc(NC(P(=O)(Oc2ccccc2)Oc2ccccc2)P(=O)(Oc2ccccc2)Oc2ccccc2)s1`: the “Concentration causing inhibition” value in experiment [1] was found to be 106.6 µM; in experiment [4], 87.7 µM. Besides, the inhibitory concentration in experiment [2] stood at 51.6 µM. In addition, the figures for the IC50 in experiment [3], in experiment [5] and in experiment [6] were 48.6 µg/mL (≈ 77.9 µM), 97.9 µg/mL (≈ 157 µM) and 3.54 µg/mL (≈ 5.68 µM), respectively.

Consider `O=P(Oc1ccccc1)(Oc1ccccc1)C(Nc1ccc(Cl)cc1)P(=O)(Oc1ccccc1)Oc1ccccc1`, for which the “Concentration causing inhibition” value amounted to 191.4 µM in experiment [1] and 140.3 µM in experiment [4]. Moreover, in experiment [2], the inhibitory concentration is 71.8 µM. Further, the IC50 in experiment [3] turned out to be 41.5 µg/mL (≈ 68.5 µM); in experiment [5], 87.5 µg/mL (≈ 144 µM); in experiment [6] it was 2.71 µg/mL (≈ 4.47 µM).

Turning to `O=P(Oc1ccccc1)(Oc1ccccc1)C(Nc1cccc2ncsc12)P(=O)(Oc1ccccc1)Oc1ccccc1`, the “Concentration causing inhibition” value in experiment [1] came to 125.9 µM; in experiment [4], 95.9 µM. Besides, in experiment [2], the inhibitory concentration was determined as 54.5 µM. Moreover, the IC50 in experiment [3] stood at 47.9 µg/mL (≈ 76.2 µM); in experiment [5] it was 84.9 µg/mL (≈ 135 µM); in experiment [6], 2.44 µg/mL (≈ 3.88 µM).

As for `O=C1O[C@H]([C@@H](O)CO)C(O)=C1O` [ASCORBIC ACID], the half-maximal inhibitory concentration (IC50) in experiment [3] came out at 32.2 µg/mL (≈ 183 µM); in experiment [5], 75.2 µg/mL (≈ 427 µM); in experiment [6], 2.51 µg/mL (≈ 14.3 µM).

`O=P(Oc1ccccc1)(Oc1ccccc1)C(Nc1ccc(F)c(Cl)c1)P(=O)(Oc1ccccc1)Oc1ccccc1`: the results for the “Concentration causing inhibition” value in experiment [1] and in experiment [4] were 32.7 µM and 21.6 µM, respectively. In addition, the inhibitory concentration in experiment [2] is 10.4 µM. In addition, the IC50 in experiment [3] is 32.9 µg/mL (≈ 52.7 µM); in experiment [5] it was 80.6 µg/mL (≈ 129 µM); in experiment [6] it was 2.14 µg/mL (≈ 3.43 µM).

As to `O=P(Oc1ccccc1)(Oc1ccccc1)C(Nc1ccc(F)cc1)P(=O)(Oc1ccccc1)Oc1ccccc1`, the entries for the “Concentration causing inhibition” value in experiment [1] and in experiment [4] were 126.1 µM and 89.1 µM, respectively. In experiment [2], the inhibitory concentration was 56.4 µM. In addition, the IC50 in experiment [3] was 48.2 µg/mL (≈ 81.8 µM); in experiment [5] it was 86.2 µg/mL (≈ 146 µM); in experiment [6], 2.86 µg/mL (≈ 4.85 µM).

Consider `O=P(Oc1ccccc1)(Oc1ccccc1)C(Nc1ccccc1)P(=O)(Oc1ccccc1)Oc1ccccc1` [TETRAPHENYL(PHENYLAMINO)METHYLENE DIPHOSPHONATE], for which the results for the “Concentration causing inhibition” value in experiment [1] and in experiment [4] were 201.6 µM and 168.2 µM, respectively. Besides, the inhibitory concentration in experiment [2] came out at 104.4 µM. The figures for the IC50 in experiment [3], in experiment [5] and in experiment [6] were 80.6 µg/mL (≈ 141 µM), 96 µg/mL (≈ 168 µM) and 3.12 µg/mL (≈ 5.46 µM), respectively.

In the case of `NCCCC(O)(P(=O)(O)O)P(=O)(O)O` [ALENDRONIC ACID], the INH in experiment [1] turned out to be 52.7 µM; in experiment [4], 29.6 µM. Also, in experiment [2], the inhibitory concentration is 20.4 µM.

For `Cc1ncc(NC(P(=O)(Oc2ccccc2)Oc2ccccc2)P(=O)(Oc2ccccc2)Oc2ccccc2)s1`, the “Concentration causing inhibition” value in experiment [1] was found to be 88.4 µM; in experiment [4], 64.2 µM. The inhibitory concentration in experiment [2] was 48.8 µM. Also, the IC50 in experiment [3] was determined as 58.4 µg/mL (≈ 98.6 µM); in experiment [5], 75.2 µg/mL (≈ 127 µM); in experiment [6] it was 3.01 µg/mL (≈ 5.08 µM).

Turning to `O=[N+]([O-])c1cccc(NC(P(=O)(Oc2ccccc2)Oc2ccccc2)P(=O)(Oc2ccccc2)Oc2ccccc2)c1`, the “Concentration causing inhibition” value in experiment [1] was 49.6 µM; in experiment [4], 28.8 µM. In addition, the inhibitory concentration in experiment [2] amounted to 14.6 µM. The values for the IC50 in experiment [3], in experiment [5] and in experiment [6] were 39.6 µg/mL (≈ 64.2 µM), 85.7 µg/mL (≈ 139 µM) and 2.09 µg/mL (≈ 3.39 µM), respectively.

Consider `O=[N+]([O-])c1cc(NC(P(=O)(Oc2ccccc2)Oc2ccccc2)P(=O)(Oc2ccccc2)Oc2ccccc2)ccc1F`, for which the entries for the “Concentration causing inhibition” value in experiment [1] and in experiment [4] were 31.2 µM and 19.1 µM, respectively. In addition, the inhibitory concentration in experiment [2] stood at 8.1 µM. Also, the values for the IC50 in experiment [3], in experiment [5] and in experiment [6] were 30.1 µg/mL (≈ 47.4 µM), 78.5 µg/mL (≈ 124 µM) and 2.27 µg/mL (≈ 3.58 µM), respectively.
